In ChEMBL document CHEMBL3243993, “Cardenolide analogues. 4. (20R)- and (20S)-Cardanolides: on the roles of the 20(22)-ene and 14beta-hydroxyl in genin activity” (J Med Chem, 1979):

Legend:
[1] = Inhibition of rat brain (Na+,K+)ATPase in presence of appropriate Mg2+ and Na+; conditions: read-out: I50
[2] = Inhibition of rat brain (Na+,K+)ATPase incubated for 10 mins followed by Kcl added in presence of appropriate Mg2+ and Na+; conditions: read-out: I50
Outline: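 Steroids added in ethanol to the (Na+,K+)ATPase tubes, at most 20 μL ethanol per tube. After 10 min, KCl was added to start (Na+,K+)ATPase activity. Where a steroid was insoluble in the medium, no precise value could be obtained.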

[3] = Solubility of the compound in steroid medium; assay type: physicochemical
Outline: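 Observed in the (Na⁺,K⁺)ATPase assay medium. Steroids were added in ethanol to the enzyme tubes, at no more than 20 μL ethanol per tube. After 10 min, KCl was added to start (Na⁺,K⁺)ATPase activity.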

SMILES: C=C1C(=O)OC[C@@H]1[C@H]1CC[C@]2(O)[C@@H]3CC[C@@H]4C[C@@H](O)CC[C@]4(C)[C@H]3CC[C@]12C
- IC50 [1]: 70 µM
- IC50 [2]: 70 µM

SMILES: C[C@]12CC[C@H](O)C[C@H]1CC[C@@H]1[C@@H]2CC[C@]2(C)[C@@H]([C@H]3COC(=O)C3)CC[C@]12O
- IC50 [1]: 14 µM
- IC50 [2]: 12 µM

SMILES: C[C@]12CC[C@H](O)C[C@H]1CC[C@@H]1[C@@H]2CC[C@]2(C)[C@@H]([C@@H]3COC(=O)C3)CC[C@]12O
- IC50 [1]: 14 µM
- IC50 [2]: 11 µM

SMILES: C=C1C(=O)OC[C@@H]1[C@H]1CC=C2[C@@H]3CC[C@@H]4C[C@@H](O)CC[C@]4(C)[C@H]3CC[C@@]21C
- IC50 [1]: 30 µM
- IC50 [2]: 20 µM

SMILES: C[C@]12CC[C@H](O)C[C@H]1CC[C@@H]1[C@@H]2CC[C@]2(C)[C@@H](C3=CC(=O)OC3)CC[C@]12O [DIGITOXIGENIN]
- IC50 [1]: 0.35 µM
- IC50 [2]: 0.35 µM

SMILES: C=C1C(=O)OC[C@H]1[C@H]1CC=C2[C@@H]3CC[C@@H]4C[C@@H](O)CC[C@]4(C)[C@H]3CC[C@@]21C
- IC50 [1]: 100 µM
- IC50 [2]: 100 µM
- solubility [3]: Insoluble

SMILES: C=C1C(=O)OC[C@H]1[C@H]1CC[C@]2(O)[C@@H]3CC[C@@H]4C[C@@H](O)CC[C@]4(C)[C@H]3CC[C@]12C
- IC50 [1]: 70 µM
- IC50 [2]: 60 µM
